These results are taken from ChEMBL document CHEMBL1140440, “Simple but highly effective three-dimensional chemical-feature-based pharmacophore model for diketo acid derivatives as hepatitis C virus RNA-dependent RNA polymerase inhibitors” (J Med Chem, 2005).

The target of this experiment is RNA-directed RNA polymerase (Hepacivirus hominis, UniProt O39930). Description: Inhibitory concentration against NS5B HCV polymerase using [alpha-32P]UTP as radioligand (30 degree C for 2 h, at pH 7.5 with Tris-HCl buffer). The procedure, abridged:
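Recombinant HCV RdRp (1 nM) in 20 mM Tris-HCl pH 7.5, 5 mM MgCl2, 1 mM DTT, 1 mM EDTA, RNase inhibitor, 50 µg/mL actinomycin D, 10 µg/mL RNA template, 0.5 mM ATP/CTP/GTP, [α-32P]UTP, limiting nucleotide 10 µM. 30 °C, 2 h; proteinase K stop, extraction, urea-PAGE, phosphorimaging. IC50s rescaled by a reference inhibitor's measured/literature IC50 ratio.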

Sequence of RNA-directed RNA polymerase (O39930 whole entry): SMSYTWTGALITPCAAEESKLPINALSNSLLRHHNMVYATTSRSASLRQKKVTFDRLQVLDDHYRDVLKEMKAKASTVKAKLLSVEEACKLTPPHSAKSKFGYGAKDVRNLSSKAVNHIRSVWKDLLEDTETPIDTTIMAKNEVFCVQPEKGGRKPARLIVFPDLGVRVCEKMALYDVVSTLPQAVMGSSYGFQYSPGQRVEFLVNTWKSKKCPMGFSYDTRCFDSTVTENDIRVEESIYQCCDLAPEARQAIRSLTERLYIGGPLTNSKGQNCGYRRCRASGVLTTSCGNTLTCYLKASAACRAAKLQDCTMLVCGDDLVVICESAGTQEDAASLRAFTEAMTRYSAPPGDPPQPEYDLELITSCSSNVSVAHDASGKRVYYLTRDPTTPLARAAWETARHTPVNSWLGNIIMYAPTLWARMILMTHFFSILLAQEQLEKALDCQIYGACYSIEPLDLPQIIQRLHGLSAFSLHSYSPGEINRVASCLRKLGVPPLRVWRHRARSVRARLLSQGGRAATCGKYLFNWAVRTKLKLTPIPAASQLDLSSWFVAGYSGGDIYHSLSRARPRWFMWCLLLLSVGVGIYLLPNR

Turning to `O=C(O)C(=O)/C=C(\O)c1cccn1Cc1c(F)cccc1F`, the IC50 (in general, the concentration that inhibits the measured activity by half) stood at 7.4 µM.
Under `O=C(O)C(=O)/C=C(\O)c1sccc1Cc1cccc(F)c1` stands 9.9 µM; under `Cc1ccccc1Cn1cccc1/C=C/C(O)=C/C(=O)C(=O)O`, 18 µM.
Under `O=C(O)C(=O)/C=C(\O)c1ccccc1` stands 5.6 µM; under `O=C(O)C(=O)/C=C(\O)c1ccsc1Sc1cccc(Cl)c1`, 7.5 µM.
As to `O=C(O)C(=O)/C=C(\O)c1cccc(-c2ccccc2)c1`, the IC50 was determined as 28 µM.
Under `N#Cc1cccc(Cn2ccc(/C(O)=C/C(=O)C(=O)O)c2)c1` stands 4.6 µM; under `N#Cc1cc(Cl)c(Cl)cc1COc1cccc(/C(O)=C/C(=O)C(=O)O)c1`, 0.056 µM; under `O=C(O)C(=O)/C=C(\O)c1cccc(OCc2ccc(-c3ccccc3)cc2)c1`, 50 µM.
Under `CCCCS(=O)(=O)N1CCCC(Cc2ccc(Cl)cc2)(/C(O)=C/C(=O)C(=O)O)C1` (stereo unspecified) stands 81.4 µM.
Under `O=C(O)C(=O)/C=C(\O)c1cccc(OCc2cccc(Oc3ccccc3)c2)c1` stands 50 µM.
Regarding `O=C(O)C(=O)/C=C(\O)c1cccc(Oc2ccccc2)c1`, the 50% inhibitory concentration (IC50) amounted to 19 µM.
Under `O=C(O)C(=O)/C=C(\O)c1cccc(NC(=O)C(=O)O)c1` stands 19 µM; under `N#Cc1ccccc1Cn1cccc1/C(O)=C/C(=O)C(=O)O`, 6.3 µM.
Under `O=C(O)C(=O)/C=C(\O)c1cccn1Cc1ccc(O)cc1` stands 13 µM; under `Cc1cc(C)c(/C(O)=C/C(=O)C(=O)O)s1`, 8.2 µM; under `Cc1ccc(/C(O)=C/C(=O)C(=O)O)c(C)c1`, 2 µM.
The molecule `O=C(O)C(=O)/C=C(\O)c1cc2c(s1)-c1cc(F)ccc1OC2` displayed a concentration for half-maximal inhibition (IC50) of 27 µM.
Under `O=C(O)C(=O)/C=C(\O)c1cccc(OCc2ccccc2)c1` stands 8 µM; under `O=C(O)C(=O)/C=C(\O)c1cccc(NS(=O)(=O)c2cc(Cl)c(Cl)cc2Cl)c1`, 0.049 µM; under `O=C(O)C(=O)/C=C(O)/C=C/c1c[nH]c2ccc(Cl)cc12`, 18 µM.
Under `Cn1cc(C(=O)c2ccc(F)cc2)cc1/C=C/C(O)=C/C(=O)C(=O)O` stands 16 µM; under `O=C(O)C(=O)/C=C(\O)c1ccccc1Cc1ccc(F)cc1`, 8.3 µM; under `O=C(O)C(=O)/C=C(\O)c1cc(O)cc(OCc2ccccc2)c1`, 1.4 µM.
Under `O=C(O)C(=O)/C=C(\O)c1ccc(N2CCCCC2)s1` stands 8.2 µM.
On to `N#CCCCOc1ccccc1/C(O)=C/C(=O)C(=O)O`, for which the 50% inhibitory concentration (IC50) was 0.38 µM.
Under `Cc1ccc(Cn2cccc2/C=C/C(O)=C/C(=O)C(=O)O)cc1` stands 28 µM; under `Cc1cc(/C(O)=C/C(=O)C(=O)O)c(C)o1`, 14 µM; under `O=C(O)C(=O)/C=C(\O)c1ccc(Cc2ccccc2)s1`, 68 µM.
Under `O=C(O)C(=O)/C=C(\O)C12C[C@H]3C[C@@H](C1)C[C@@H](C2)C3` stands 6.7 µM; under `O=C(O)C(=O)/C=C(\O)c1cccn1Cc1ccc2ccccc2c1`, 13 µM.
Under `O=C(O)C(=O)/C=C(\O)c1cccc(Cc2cc(Br)cc(Br)c2)c1` stands 32 µM.
In turn, `O=C(O)C(=O)/C=C(\O)c1ccc(Cc2ccc(F)cc2)s1` registered a concentration for half-maximal inhibition (IC50) of 65 µM.
Under `O=C(O)C(=O)/C=C(O)/C=C/c1cccn1Cc1cccc(F)c1` stands 18 µM; under `Cc1cccc(/C(O)=C/C(=O)C(=O)O)c1`, 12 µM; under `O=C(O)C(=O)/C=C(\O)c1cccn1Cc1ccccc1Cl`, 24 µM.
Under `O=C(O)C(=O)/C=C(\O)c1cnc2cc(Cl)ccc2c1O` stands 26 µM.
Under `O=C(O)C(=O)/C=C(\O)c1cccn1Cc1ccc(F)cc1` stands 93 µM.
Consider `O=C(O)C(=O)/C=C(\O)c1ccc(Cc2cccc(Cl)c2)s1`, for which the IC50 was 82 µM. The IC50 values of the last two molecules are within 1.5-fold of each other.
Under `Cc1sc(-c2ccccc2)cc1/C(O)=C/C(=O)C(=O)O` stands 167 µM; under `Cn1cc(/C(O)=C/C(=O)C(=O)O)cc1Cc1cccc(F)c1`, 21 µM; under `O=C(O)C(=O)/C=C(\O)c1cccc(NS(=O)(=O)c2cc(Cl)cc(Cl)c2)c1`, 0.14 µM.
Under `O=C(O)C(=O)/C=C(\O)c1ccsc1Cc1cccc(F)c1` stands 80 µM.
Under `O=C(O)C(=O)/C=C(\O)c1ccsc1Cc1ccc(F)cc1` stands 18 µM.
`O=C(O)C(=O)/C=C(\O)c1cccc(OCc2cc(-c3ccccc3)on2)c1` registered a half-inhibitory concentration (IC50) of 6 µM.
With `O=C(O)C(=O)/C=C(\O)c1cc(I)cn1Cc1ccc(F)cc1`, the concentration for half-maximal inhibition (IC50) stood at 18 µM. This IC50 lies about 3-fold higher than the previous one.
Under `O=C(O)C(=O)/C=C(\O)c1ccc(-c2ccc(F)c(Cl)c2)o1` stands 41 µM; under `O=C(O)C(=O)/C=C(\O)c1cccn1Cc1ccccc1`, 29 µM.
Under `N#CCCCCn1cccc1/C(O)=C/C(=O)C(=O)O` stands 13 µM; under `O=C(O)C(=O)/C=C(\O)c1ccsc1`, 4 µM.
Under `O=C(O)C(=O)/C=C(\O)c1ccc(Cc2cccc(F)c2)s1` stands 74 µM.
With `COc1ccc(Cn2cccc2/C=C/C(O)=C/C(=O)C(=O)O)cc1`, the IC50 amounted to 16 µM.
Under `O=C(O)C(=O)/C=C(\O)c1cccc(N2CCCC2)c1` stands 84 µM; under `O=C(O)C(=O)/C=C(\O)c1ccccc1OCc1ccccc1`, 44 µM.
Under `O=C(O)C(=O)/C=C(\O)c1cccn1Cc1cccc(F)c1` stands 30 µM; under `COc1cccc(Cn2cccc2/C(O)=C/C(=O)C(=O)O)c1`, 7.6 µM; under `O=C(O)C(=O)/C=C(\O)c1cccc(O)c1`, 1 µM.
Under `N#Cc1cccc(Cl)c1COc1cc(O)cc(/C(O)=C/C(=O)C(=O)O)c1` stands 0.1 µM.
The molecule `COc1cccc(/C(O)=C/C(=O)C(=O)O)c1` yielded an IC50 of 40 µM.
On to `O=C(O)C(=O)/C=C(\O)c1ccco1`, for which the IC50 came out at 50 µM. This IC50 and that of the molecule before are within 1.5-fold of each other.
Under `O=C(O)C(=O)/C=C(\O)c1cccc(OCc2ccsc2C(=O)O)c1` stands 0.95 µM; under `Cc1ccc(/C(O)=C/C(=O)C(=O)O)o1`, 58 µM; under `O=C(O)C(=O)/C=C(\O)c1cccc(OCc2cccc3ccccc23)c1`, 0.67 µM.
Under `N#CCCCOc1ccc(O)cc1/C(O)=C/C(=O)C(=O)O` stands 0.11 µM.
Under `Cc1coc(C)c1/C(O)=C/C(=O)C(=O)O` stands 48 µM; under `O=C(O)C(=O)/C=C(\O)c1cccc(NCc2ccccc2)c1`, 17 µM.
